Source: PubChem (Broad Institute)
In the library only some 4.3% were active in any assay of this set; here they are far more common.
ALR inh: inhibitors of human sulfhydryl oxidase ALR | P55789 | AID 485317 | purified ALR, DTT oxidation, H2O2 HRP-luminol luminescence | inhibition, % (no concentration beside the values) | 3.8% of 290,000 active;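 active = mean replicate inhibition above about 79%, with every replicate also reaching it, limit read from the data; inconclusive = only one of the two criteria met; inactive = mean below limit and not every replicate reaching it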
Target sequence (P55789 whole entry, looked up): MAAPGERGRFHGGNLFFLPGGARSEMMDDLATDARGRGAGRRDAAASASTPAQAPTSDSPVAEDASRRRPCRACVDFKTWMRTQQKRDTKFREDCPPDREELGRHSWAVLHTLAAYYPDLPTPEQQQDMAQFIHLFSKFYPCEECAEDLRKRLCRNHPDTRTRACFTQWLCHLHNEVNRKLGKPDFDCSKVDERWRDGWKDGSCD
CAL PDZ FP-1: human CAL PDZ-peptide interaction inhibition; Q9HD26; inhibition, % at 20 µM; 0.02% of 330,000 active; purified CAL PDZ, TMR-peptide fluorescence polarization, 1 h;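 active = highest replicate inhibition of at least 40%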;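 also: plate controls were DMSO neutral control wells for no effect and unlabeled competitor peptide control wells for full effect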
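System: purified tagged CAL PDZ domain construct (CerCALP). Schedule: 1 h incubation at room temperature before polarization reading. Medium: 25 mM sodium phosphate pH 7.4, 150 mM NaCl, TCEP, IgG, Thesit. Read-out: percent inhibition from loss of millipolarization. Measured by: FP readout, S and P plane fluorescence. Probe or stimulus: fluorescent TMR peptide probe.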
CAL PDZ FP-2: CAL PDZ (human) peptide binding inhibition; Q9HD26; AID 602252; 0.92% of 300,000 active; purified CAL PDZ, TMR-peptide fluorescence polarization, 1 h; inhibition, % at 24.9 µM;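 active = mean inhibition of at least 30% with at least half of replicates also reaching 30%; inconclusive = no clear call, values can overlap the other calls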;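 also: 0% = DMSO neutral control and 100% = excess unlabeled competitor peptide PRC23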
Rtt109 HAT inh: C. albicans Rtt109 histone acetyltransferase inhibition; purified Rtt109/Vps75, ThioGlo CoA-SH fluorescence, 4 h; inhibition, % at 34.9 µM; 0.16% of 330,000 active; AID 540336;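 active = inhibition of at least 50% in every replicate; inconclusive = best replicate reaches 50% inhibition but some replicates fall short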
Target sequence (Q5AAJ8 whole entry, looked up): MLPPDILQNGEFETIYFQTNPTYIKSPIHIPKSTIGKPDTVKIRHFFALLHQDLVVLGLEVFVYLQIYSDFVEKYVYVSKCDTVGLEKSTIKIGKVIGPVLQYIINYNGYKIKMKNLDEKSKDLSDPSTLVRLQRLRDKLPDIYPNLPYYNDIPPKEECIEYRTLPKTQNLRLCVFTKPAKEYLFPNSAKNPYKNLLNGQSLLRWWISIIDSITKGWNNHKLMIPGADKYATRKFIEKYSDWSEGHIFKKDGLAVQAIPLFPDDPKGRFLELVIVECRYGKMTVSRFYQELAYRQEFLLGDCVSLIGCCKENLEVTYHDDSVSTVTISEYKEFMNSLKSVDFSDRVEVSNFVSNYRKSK
DYRK1A inh: Dyrk1A (rat) kinase inhibition. Q63470. ADP-Glo luminescence, NFATc1 peptide. inhibition, % at 12.5 µM. 0.43% of 310,000 active; in the data active = inhibition above about 50%;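 also: plate controls were vehicle with enzyme for no effect and no enzyme for full effect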
Active calls of the source: *; u = inconclusive; x = no result shown.

SMILES	ALR inh	CAL PDZ FP-1	CAL PDZ FP-2	Rtt109 HAT inh	DYRK1A inh
O=C(CCN1CCN(c2ccc(Cl)cc2)CC1)Nc1ccccc1F	88*	0	-3	-12	2
CC(=O)NC(c1cccc([N+](=O)[O-])c1)c1ccc2cccnc2c1O (stereo not drawn)	0	0	-2	-13	-2
O=C(O)c1cc(NCc2cccs2)ccc1N1CCOCC1	98*	-2	-2	x	1
CC(NC(=O)c1ccccc1)C(=O)N/N=C/c1ccc(O)cc1 (stereo not drawn)	99*	-3	7	x	-5
CC1=C(C(=O)NC2CC(C)(C)Cc3c2cnn3-c2cccc(F)c2)OCCO1 (stereo not drawn)	97*	-2	0	9	-5
Nc1cc(=O)[nH]c(SCC(=O)c2ccc(F)cc2)n1	98*	1	-2	2	3
Nc1ccc2c(c1)-c1ccccc1S(=O)(=O)N2	100*	-2	-4	-4	2
CC1CCCC(C)N1/N=C/c1cc(Br)c(O)c(Br)c1 (stereo not drawn)	9	x	x	x	x
O=C(NC1CCCCCC1)c1ccc(Br)o1	6	-3	-5	-13	-7
Cc1ccc(S(=O)(=O)Nc2cccc(-n3cnnn3)c2)cc1	-3	0	53*	-6	-2
Cc1ccc(CNC(=O)c2ccc(COc3ccccc3)cc2)cc1	x	-4	-2	-15	1
N#CC(C#N)=C(N)/C(C#N)=C/c1cc(O)c(O)c(O)c1	96*	0	0	17	32
Cn1c2ccccc2c2cc([N+](=O)[O-])ccc21	-11	-2	-1	8	-4
CN1C(=O)CC(NNC(=O)c2ccc(Cl)cc2)C1=O (stereo not drawn)	90*	-1	-2	-3	0
Cc1ccc(/C=N/NC(=O)c2ccccc2OCc2cccc(Br)c2)o1	2	-3	3	-1	18
Cc1ccc(C(=O)Nc2c(N)nc(SCC(=O)NCC3CCCO3)[nH]c2=O)cc1 (stereo not drawn)	-5	-1	-2	3	2
CCCCNC(=O)c1ccccc1SCC(=O)NC1CCCCCCC1	-4	0	-1	2	1
COc1cccc(N2CCN(S(=O)(=O)c3cn(C)cn3)CC2)c1	96*	0	-6	8	6
Nc1cccc(C(=O)Nc2ccc(N)cc2Cl)c1	99*	0	0	4	-4
C=CCN1C=C2C(=O)C(C)(OC(=O)c3ccco3)C(=O)C(C=C)=C2C=C1C1CC1 (stereo not drawn)	-13	x	x	x	x
C=C(C(=O)c1ccccc1)C(C)C(=C)C(=O)c1ccccc1	87*	-2	-3	-3	-3
COc1ccc(-c2nc(CS(=O)CC(=O)NCCc3ccc(OC)c(OC)c3)c(C)o2)cc1 (stereo not drawn)	98*	-3	2	-3	-1
O=S(=O)(/C=C/c1ccccc1)Nc1ccc(N2CCOCC2)cc1	95*	0	1	-1	-2
Nc1nc(C(c2ccccc2)c2ccccc2)cs1	-3	-2	-4	-4	-8
Cc1ccnc(Nc2nc(-c3ccc(O)cc3O)cs2)c1	99*	1	29	-1	14
SMILES	ALR inh	CAL PDZ FP-1	CAL PDZ FP-2	Rtt109 HAT inh	DYRK1A inh
C=CCn1c(-c2cccc(OC)c2)n[nH]c1=S	96*	-1	-3	-3	4
C=CCCCCCCCCC(=O)NNC1CC(=O)N(c2ccccc2)C1=O (stereo not drawn)	0	0	49*	-1	x
COc1ccc(NS(=O)(=O)c2cccc(C(=O)NN=Cc3ccc(O)c(OC)c3)c2)cc1	36	-1	x	3	x
CCCCN1C=CC(=C2C(=O)c3ccccc3C2=O)C=C1	-4	-3	-1	x	20
O=[N+]([O-])c1ccc(CSC2=NCCS2)cc1	99*	-1	-4	-4	-4
COCC(C)NC(=O)c1cc(-c2ccc(O)cc2)on1 (stereo not drawn)	99*	0	7	-2	11
CCCCN1C(=O)/C(=c2\sc3nc(=O)c(-c4ccccc4)nn3c2=O)c2ccccc21	97*	0	-1	5	0
O=c1[nH]c(C(F)(F)C(F)(F)C(F)(F)F)no1	x	1	3	0	x
COc1cc(/C=C/C(=O)OCC(=O)N2CC(=O)Nc3ccccc32)ccc1O	96*	-1	5	4	-3
CC(=O)c1cccc(Oc2cc(NN3CCCCC3)c([N+](=O)[O-])cc2[N+](=O)[O-])c1	93*	0	-3	-3	7
COC(=O)[C@@H](N)Cc1ccc(O)c(O)c1	98*	0	2	19	4
CC(C)(C)C(=O)/C(=C/c1ccc(Cl)cc1)n1cncn1	1	0	-1	0	-2
O=C(CNC(=O)c1ccccc1)OCC(=O)c1ccccc1Cl	-3	0	49*	13	x
S=c1[nH]nc(Cc2ccccc2)n1-c1ccc(Cl)cc1	58	-2	-2	0	2
CCOc1cc(/C=C/C(=O)OCC(=O)NC2CCS(=O)(=O)C2)ccc1OCc1ccccc1 (stereo not drawn)	-3	0	-2	11	1
CC(=O)Oc1ccc2c(=O)oc(-c3ccccc3)nc2c1	0	-2	-2	-8	-1
CCN(CC)C(=O)Cn1cc(C(=O)C(=O)NCc2ccco2)c2ccccc21	-24	-1	-3	4	x
CC(=C\c1ccccc1)/C=C1/SC(=S)N(CCCC(=O)O)C1=O	14	-3	-6	3	-4
COc1ccc(CCC(=O)Nc2ncc(C)s2)cc1OC	-6	-1	50*	-7	-1
NS(=O)(=O)c1ccc(NNC(=O)c2ccc(Br)o2)c([N+](=O)[O-])c1	86*	-1	-4	2	8
COc1ccccc1CNC(=O)COC(=O)CCC(=O)c1cccs1	x	0	3	-11	-7
O=C(c1ccccc1)C1N=NCC1c1ccc(Cl)cc1 (stereo not drawn)	x	-1	174*	-4	5
COc1ccccc1NC(=O)CSc1nc(O)cc(=O)[nH]1	98*	-2	-4	x	9
O=C(CCC1CCCC1)N1CCC(N2CCCCCC2)CC1	5	-2	x	1	-5
COC(=O)c1cc(NCc2c(F)cccc2Cl)ccc1N1CCOCC1	99*	0	-3	-4	-3
O=C(CCNC(=O)c1ccc(Br)cc1)NNC(=O)c1ccccc1	-10	0	x	0	x
Cc1cccc(OCCn2nnc3ccccc32)c1C	-2	1	-3	4	17
